Sampled rows, rich in hits. Any-hit rate of the full collection: about 0.77%.
mIAP activ: mouse IAP activation. AID 2805. activation factor at 10 µM. 330,000 compounds, 0.24% hits. muIAP, CDP-Star luminescence, 30 min; active compounds read high; 1 = vehicle-only enzyme signal, 0 = enzyme-free wells;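 active = activation factor of at least 2 at 20 µM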
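Assay system: mouse IAP enzyme / Compound: DMSO-dissolved test compounds / Timing: 30 min, room temperature / Measured by: luminescence from enzymatic CDP-Star hydrolysis / Control set: DMSO-only wells, enzyme-free buffer wells as negative control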
hIAP inh: human IAP inhibition. purified IAP, CDP-Star luminescence, 30 min. AID 2544. inhibition, % at 10 µM. 330,000 compounds, 0.12% hits. P09923;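 active = inhibition reaching a set limit with compound at 10 µM in the primary screen, cut at about 35% in these data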;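 note: plate controls were DMSO wells with enzyme for no effect and no-enzyme buffer wells for full effect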
Target sequence (P09923 whole entry, looked up): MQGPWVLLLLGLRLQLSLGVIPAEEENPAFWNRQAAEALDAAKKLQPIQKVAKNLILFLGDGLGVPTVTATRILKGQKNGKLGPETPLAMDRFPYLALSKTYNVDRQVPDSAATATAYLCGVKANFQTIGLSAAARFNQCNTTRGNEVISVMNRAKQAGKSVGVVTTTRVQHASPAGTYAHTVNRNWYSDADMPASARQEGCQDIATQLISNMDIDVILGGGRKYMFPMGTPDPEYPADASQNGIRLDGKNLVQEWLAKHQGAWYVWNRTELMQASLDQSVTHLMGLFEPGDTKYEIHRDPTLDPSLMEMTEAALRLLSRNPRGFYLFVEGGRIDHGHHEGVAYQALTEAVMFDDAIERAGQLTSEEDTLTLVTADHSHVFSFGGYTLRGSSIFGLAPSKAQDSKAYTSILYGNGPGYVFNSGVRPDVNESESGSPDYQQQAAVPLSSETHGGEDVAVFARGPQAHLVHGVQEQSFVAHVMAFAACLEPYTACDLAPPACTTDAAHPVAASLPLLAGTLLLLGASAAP
bIAP inh: intestinal alkaline phosphatase (bovine) inhibition. inhibition, % at 20 µM. purified bovine IAP, CDP-star luminescence, 30 min. 190,000 tested, under 10 active;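 active = over 50% inhibition of intestinal alkaline phosphatase at 20 µM in the single-dose screen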
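test system = bovine IAP enzyme | medium = DEA buffer 100 mM, pH 9.8, with MgCl2 1.0 mM, ZnCl2 0.02 mM | detection = luminescence | dosing = single compound dose of 20 µM, 2% DMSO final | incubation = 30 min reaction at room temperature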
hIAP activ: human IAP activation. P09923. purified human IAP, CDP-Star luminescence, 30 min; active compounds read high; 1 = vehicle-only enzyme, 0 = enzyme-free background. activation factor at 10 µM. 330,000 compounds, 0.16% hits. AID 2524;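 active = activation factor of the enzyme at least 2-fold when tested at 20 µM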
bIAP activator: intestinal alkaline phosphatase (bovine) activation. purified bovine IAP, CDP-star luminescence, 30 min; active compounds read high; fold of DMSO-control signal, blank-subtracted. activation factor at 20 µM. 200,000 compounds, 0.17% hits. AID 1016;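 active = activation factor of 2 or more at 20 µM, a signal rise over negative controls twice the positive control's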
mIAP inh: blocks mouse intestinal alkaline phosphatase; purified mouse IAP, CDP-Star luminescence, 30 min; inhibition, % at 10 µM; 330,000 compounds, 0.2% hits;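 active = inhibition of at least 40% at 10 µM in the primary screen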;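 note: plate controls were DMSO with enzyme for no effect and no enzyme wells for full effect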
mIAP inh conf: mouse IAP inhibition confirmation | shares compounds with mIAP inh | purified mouse IAP, CDP-Star luminescence, 30 min | inhibition, % at 10 µM | 11,000 compounds, 4.7% hits | AID 434971;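 active = inhibition of at least 40% at 10 µM in either of the two replicates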;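 note: plate controls were DMSO wells with enzyme for no effect and buffer wells lacking enzyme for full effect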
Starred values were filed as active, the others as inactive; i = inactive; x = no result shown.

SMILES	mIAP activ	hIAP inh	bIAP inh	hIAP activ	bIAP activator	mIAP inh	mIAP inh conf
NC(=O)c1sc2nc3c(c(-c4ccco4)c2c1N)CCC3	0.574	-7.6	11.2	1.08	0.9	42.6*	56.8*
CCOC(=O)c1c(NC(=O)C2CCCCC2)sc2c1CCN(C(C)C)C2	0.991	2.6	x	0.974	x	0.9	x
COCCN(C(=O)Cc1cccs1)C(C(=O)NC1CCCC1)c1ccc(OC)c(OC)c1 (stereo not drawn)	1.01	-43.1	-0.8	1.43	1	-0.8	x
COc1ccccc1/C=c1\sc2nc(-c3ccco3)nn2c1=O	0.576	22.1	5.0	0.779	0.9	42.4*	70.4*
NS(=O)(=O)c1ccc(N=Nc2c[nH]c(=O)c(O)c2)cc1	0.316	-11.7	x	1.12	x	68.4*	81.1*
Cc1cc(=O)[nH]c(N/N=C/c2ccc(O)c(O)c2)n1	0.566	-26.4	x	1.26	x	43.4*	45.2*
CCOc1ccccc1CNC(=O)CCNS(=O)(=O)c1ccc2[nH]c(=O)oc2c1	0.386	18.2	x	0.818	x	61.4*	76.6*
COC(=O)C1=C(C)N(CCCC(=O)O)C(=O)NC1c1cccc(Cl)c1Cl (stereo not drawn)	0.922	4.1	x	0.959	x	7.8	x
O=C(c1c(O)cc(O)cc1O)C1c2c(cc(O)c3c2O[C@H](c2ccc(O)cc2)[C@@H](O)C3)OC1c1ccc(O)cc1 (stereo partly drawn)	0.415	7.6	x	0.924	x	58.5*	46.9*
Cn1nc(OC(=O)Nc2cccc(Cl)c2)cc1C(F)(F)F	3.41*	6.1	7.1	0.939	0.9	-240.6	-151.1
O=C(Nc1cccc(C(F)(F)F)c1)NC1CCCCC1	2.5*	-35.7	11.6	1.36	0.9	-149.9	-110.3
O=C(CN1C(=O)c2ccccc2S1(=O)=O)c1ccc(O)c(O)c1	0.473	-4.4	x	1.04	x	52.7*	57.1*
Cc1ccc(N2CSC3=C(C#N)C(c4cccs4)CC(=O)N3C2)cc1 (stereo not drawn)	0.536	-13.7	16.7	1.14	0.8	46.4*	46.1*
CC1CCCC(NC(=S)Nc2ccc(SC(F)F)cc2)C1C (stereo not drawn)	8.09*	-14.8	24.2	1.15	0.8	i	-109.3
CC(NC(=O)CCNC(=O)N1CCn2c1nc1ccccc12)c1ccccc1 (stereo not drawn)	0.927	-43.0	x	1.43	x	7.3	x
NS(=O)(=O)c1ccc(Nc2nc(-c3ccc(O)cc3O)cs2)cc1	0.595	-6.9	-19.1	1.07	1.2	40.5*	59.9*
Cc1ccc(Cl)c2c1=NC(=O)C=2c1[nH]c(=S)[nH]c1O	0.54	24.3	x	0.757	0.1	46.0*	52.2*
COc1cccc(NC(=O)Nc2ccc(C(C)(C)C)cc2)c1	4.35*	-53.7	-7.9	1.54	1.1	-335.3	-118.3
COCCOCCn1c(/C=C/c2ccccc2)nc2ccccc21	0.999	8.9	6.0	0.911	0.9	0.1	x
Cc1cc2nc3ccc(N(C)C)cc3nc2cc1N	0.431	-1.7	x	1.02	x	56.9*	65.0*
COc1ccc(OC)c(/C=N/NC(=O)c2[nH]ncc2Br)c1	1.05	-69.0	x	1.69	x	-5.5	x
O=C1CC(c2ccc(O)cc2)Oc2cc(O)cc(O)c21 (stereo not drawn)	1.01	-2.5	-12.7	1.02	1.1	-1.4	x
Cc1cc(/C=C2\NC(=S)NC2=O)c(C)n1-c1cccnc1	0.917	18.4	x	0.816	x	8.3	x
CO/N=C\CC(=O)Nc1ccc(Oc2ccccc2)cc1	0.917	-1.0	-10.0	1.01	1.1	8.3	x
CC1(C)Cc2ccccc2C(NNC(=O)c2ccc(Br)o2)=N1	1.05	-26.5	x	1.26	x	-4.7	x
SMILES	mIAP activ	hIAP inh	bIAP inh	hIAP activ	bIAP activator	mIAP inh	mIAP inh conf
O=C(Nc1ccc(F)cc1)Nc1cc(S(=O)(=O)N2CCOCC2)ccc1N1CCCC1	1.71	-7.7	-63.2	1.08	1.6	-71.4	x
CCOC(=O)C1=C(C)N=c2s/c(=C/c3cccc([N+](=O)[O-])c3O)c(=O)n2C1c1ccc(OC)cc1OC (stereo not drawn)	0.568	-4.5	x	1.04	x	43.2*	44.4*
C[C@H](CO)N1C[C@H](C)[C@@H](CN(C)C(=O)NC2CCCCC2)Oc2ccc(NC(=O)Nc3ccccc3)cc2C1=O	2.59*	10.5	x	0.895	x	-158.8	-99.6
Cc1onc(-c2c(Cl)cccc2Cl)c1C(=O)N1C(C)CCCC1C (stereo not drawn)	1.11	12.9	x	0.871	x	-11.2	x
COc1ccccc1/C=c1\sc2nc(-c3ccccc3OC)nn2c1=O	0.886	14.1	27.4	0.859	0.7	11.4	x
COc1cccc(NC(=O)Nc2ccc(CC(=O)O)cc2)c1	0.923	-1.1	-4.1	1.01	1	7.7	x
C#CCOCCOCCOCCNc1nc(N2CCN(C(=O)CCCCCCCCCCNC(=O)[C@H]([C@@H](C)CC)n3cc(CCCCN=C(N)N)nn3)CC2)nc(N2CCN(C(=O)CCCCCCCCCCNC(=O)[C@H]([C@@H](C)CC)n3cc(CCCCN=C(N)N)nn3)CC2)n1	10.3*	-46.8	x	1.47	x	i	i
O=C(N/N=C/c1cccnc1)c1cc(O)c(O)c(O)c1	0.579	-14.4	x	1.14	x	42.1*	57.7*
Cc1ccc(C2=NC(=O)/C(=C/c3cc(O)c(O)c(Br)c3)S2)cc1	0.474	14.0	29.0	0.86	0.7	52.6*	59.9*
COc1ccc(NC(=O)NC[C@@H]2CC[C@@H](Cc3ccc(-c4ccccc4)cc3)O2)cc1	2.65*	x	x	x	x	-171.0	-182.2
CC(C)c1ccc(C(=O)NNC(=O)c2n[nH]c(=O)c3ccccc23)cc1	0.894	-82.5	x	1.82	x	10.6	x
Oc1ccc(-c2csc(Nc3ccccn3)n2)cc1O	0.381	-0.6	x	1.01	x	61.9*	76.6*
O=C(NCCS(=O)(=O)N1CCN(c2cccc(Cl)c2)CC1)c1ccc2c(c1)OCO2	1.04	12.0	x	0.88	x	-4.5	x
C#CCOCCOCCOCCNc1nc(N2CCN(C(=O)CCCCCCCCCCNC(=O)Cn3cc(CCCCCN)nn3)CC2)nc(N2CCN(C(=O)CCCCCCCCCCNC(=O)[C@H]([C@@H](C)CC)n3cc(CCCCN=C(N)N)nn3)CC2)n1	9.74*	-19.1	x	1.19	x	i	i
COC(=O)c1ccc(NC(=S)NC2CC2)cc1	1.06	8.6	-2.3	0.914	1	-6.2	x
O=C1NC(=Nc2ccc3ccccc3c2)S/C1=C/c1ccco1	0.435	-8.5	-6.5	1.08	1.1	56.5*	57.1*
C#CCCc1ccccc1/C=[N+](/C)[O-]	0.886	-24.8	x	1.25	x	11.4	x
Cc1ccc(NC(=O)C2CCC(=O)N2)cc1C (stereo not drawn)	1.03	-8.6	8.6	1.09	0.9	-3.3	x
Cc1nn(Cc2ccc(Cl)c(Cl)c2)c(C)c1NC(=O)c1cn(-c2ccccc2)nc1-c1ccccc1	2.93*	-20.5	0.0	1.21	1	-193.0	-161.6
Cc1ccccc1NCC(=O)N/N=C/c1c(C)c(C(=O)c2ccc(Cl)cc2)n2ccccc12	0.822	1.1	-3.0	0.989	1	17.8	x
Cc1nnc(NC(=O)Nc2cccc(Cl)c2)s1	0.982	-12.8	5.7	1.13	0.9	1.8	x
N=C1/C(=C\c2coc3ccc(O)cc3c2=O)C(=O)N=C2SC=CN12	0.411	-6.6	x	1.07	x	58.9*	64.1*

Source: PubChem (Sanford-Burnham Center for Chemical Genomics)
